From PubChem
PfM18AAP inh-1 = PfM18AAP inhibitors, malaria aminopeptidase, primary screen, biochemical, QFRET, recombinant enzyme; hit rate 1.2% among 290,000; AID 1822, 2009; H-Glu-NHMec fluorogenic cleavage; inhibition, % at 7.35 µM;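 active = inhibition above the campaign mean inhibition over all tested compounds plus 3 SD, cut at about 28% in these data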;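 note: 0% = plate median of test compound wells and 100% = 2 mM ZnCl2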
L929 necroptosis = inhibitors of zVAD-triggered necroptosis, primary screen, L929 cells. hit rate 0.38% among 220,000. L929 zVAD necroptosis rescue, ATP luminescence, 24 h; with zVAD 60 µM. viability rescue, % at 10 µM;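 active = activation, scaled between plate controls, above about 75%, limit read from the data; inactive = activation under that limit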;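 note: 0% = zVAD with DMSO and 100% = DMSO alone without zVAD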
TNF necrop inh = inhibitors of TNF-alpha triggered necroptosis, primary screen, cell-based, Jurkat FADD-/-, single concentration; Jurkat FADD-/- TNF necroptosis rescue, ATP luminescence, 24 h; 0 = TNF only, 100 = no-TNF cells; activation (protection from cell death), % at 10 µM; hit rate 0.068% among 220,000;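 active = activation, meaning protection from cell death, of at least 50% relative to plate controls; inactive = activation below 50%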;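 note: necroptosis triggered by 40 ng/mL TNF-alpha added together with compound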
Tb hexokinase = Trypanosoma brucei hexokinase 1 inhibitors, primary screen, biochemical, G6PDH-coupled NADH absorbance, MLSCN library; hit rate 0.11% among 220,000; AID 1430, 2008; recombinant TbHK1, G6PDH-coupled NADH A340; inhibition, % at 10 µM;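 active = inhibition of 50% or more in the single-dose primary screen; inactive = inhibition below 50%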
Hep lipid drop = inhibitors of hepatocyte lipid droplet formation, primary screen, imaging, high-throughput imaging, BODIPY stain; AML12 mouse hepatocytes, oleate lipid droplets; AID 1656, 2009; hit rate 0.4% among 240,000; inhibition, % at 6.5 µM;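 active = lipid droplet intensity inhibited by at least 50%, with more than 500 cells counted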
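Test system: AML12 hepatocytes (mouse); reagent: oleate loading, 100 µM; dosing: one dose, 6.5 µM compound; incubation: overnight exposure; signal: fluorescence imaging, 20x objective, two fields per well; read-out basis: % inhibition of corrected integrated BODIPY droplet signal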
RBBP9 inhibitor = human RBBP9 inhibitors, primary screen, biochemical, fluorescence polarization, FP-Rh probe, HTS. Serine hydrolase RBBP9 (Homo sapiens), O75884. recombinant RBBP9. inhibition, % at 7.94 µM. hit rate 0.2% among 220,000. AID 1515, 2009;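 active = inhibition above the campaign mean of all tested compounds plus 3 SD, cut at about 14% in these data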;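 note: plate controls were DMSO wells with RBBP9 for no effect and wells lacking RBBP9 protein for full effect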
Target sequence (O75884 whole entry, looked up): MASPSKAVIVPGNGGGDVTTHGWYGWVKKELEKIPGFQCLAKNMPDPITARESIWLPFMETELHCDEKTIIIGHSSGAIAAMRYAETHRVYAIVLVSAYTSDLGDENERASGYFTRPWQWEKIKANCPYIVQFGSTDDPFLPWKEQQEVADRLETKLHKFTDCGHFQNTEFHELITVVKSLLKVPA
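System: RBBP9 protein | Quantity: 2.5 µM RBBP9 dispensing solution, before mixing | Reagent: FP-Rh probe, 375 nM dispensing solution | Timing: Enzyme-compound preincubation 30 min, then probe labeling 45 min, 25 °C | Measured by: Fluorescence polarization | Read-out: % inhibition | Replication: One well per compound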
PfM18AAP inh-2 = PfM18AAP inhibitors, malaria aminopeptidase, confirmation, biochemical, QFRET, recombinant enzyme, triplicate | shares compounds with PfM18AAP inh-1 | H-Glu-NHMec fluorogenic cleavage | inhibition, % at 7.35 µM | hit rate 28% among 2,400;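 active = mean inhibition over replicate wells above the hit cutoff set for the earlier primary screen, cut at about 29% in these data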;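 note: 0% = median of test compound wells and 100% = 2 mM ZnCl2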
CTSL1 counter = cathepsin L1 inhibitors, retest, confirmation, counter-screen for PFM18AAP inhibitor project, biochemical, QFRET, triplicate | shares compounds with PfM18AAP inh-1 | purified cathepsin L1, Z-Leu-Arg-MCA fluorescence | inhibition, % at 5.96 µM | 2,400 tested, under 10 active | AID 2178, 2009;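 active = average inhibition across replicates above the hit cutoff set in the earlier primary screen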;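 note: 0% = median of test compound wells and 100% = Z-Phe-Ala-diazomethylketone 1 µM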
Target sequence (P07711 whole entry, looked up): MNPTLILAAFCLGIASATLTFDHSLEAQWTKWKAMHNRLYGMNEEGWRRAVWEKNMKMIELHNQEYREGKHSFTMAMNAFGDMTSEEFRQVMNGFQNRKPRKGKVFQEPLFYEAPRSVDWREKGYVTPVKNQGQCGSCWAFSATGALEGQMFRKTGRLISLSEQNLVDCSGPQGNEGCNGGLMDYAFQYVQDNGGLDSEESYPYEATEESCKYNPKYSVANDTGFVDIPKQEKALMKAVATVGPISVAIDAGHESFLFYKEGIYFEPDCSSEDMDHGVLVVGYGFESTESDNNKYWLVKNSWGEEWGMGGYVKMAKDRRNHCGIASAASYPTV
An asterisk follows results filed as active; / = no result shown. Shown are actives, neighbours in structure and some others; about 2% of the full set was active somewhere.

SMILES | PfM18AAP inh-1 | L929 necroptosis | TNF necrop inh | Tb hexokinase | Hep lipid drop | RBBP9 inhibitor | PfM18AAP inh-2 | CTSL1 counter
O=C(NNC(=S)Nc1ccccc1)c1ccncc1 | 7 | 1 | -2 | -33 | / | -6 | / | /
COc1ccc(CNC(=O)c2ccc3c(c2)NC(=O)C(C)S3)cc1 (stereo unspecified) | 7 | 2 | 0 | -5 | 1 | -8 | / | /
CC[n+]1c(C)sc2cc(C)ccc21 | 47* | 0 | -2 | -8 | 2 | -13 | -34 | 1
CC1CCC(C(C)C)C2=C1C(C#N)(C#N)C(C#N)(C#N)C(c1ccccc1)N2 (stereo unspecified) | 36* | 1 | -10 | -3 | / | -2 | -32 | -2
O=[N+]([O-])c1cc([N+](=O)[O-])c2nonc2c1Nc1ccccc1O | 38* | / | / | / | -8 | / | -2 | 3
CC1CCCC(NC(=O)COC(=O)c2sc3ccccc3c2Cl)C1C (stereo unspecified) | -6 | 0 | 1 | -13 | -9 | -6 | / | /
CCn1c(CC(=O)Nc2ccccc2Cl)nnc1SCC(=O)NC1CCCC1 | -18 | / | / | / | -11 | / | / | /
C/C(=N\Nc1ccc2nncn2n1)c1cccs1 | 40* | 2 | 2 | -49 | -17 | -4 | -16 | 0
CCOC(=O)COc1ccc2c(=O)c(-c3ccccc3OC)coc2c1 | 2 | 3 | -4 | -7 | -15 | -8 | / | /
CCNC(=S)NNC(=O)c1cccs1 | 36* | 0 | -1 | -5 | / | -12 | 13 | 1
CCN(CCCNC(=O)C1CCN(S(=O)(=O)c2c(C)[nH]c(=O)[nH]c2=O)CC1)c1cccc(C)c1 | 32* | 0 | 0 | -7 | -11 | -1 | -23 | -2
O=C(NCc1ccco1)c1cc2cc(Br)ccc2o1 | 33* | / | / | / | -28 | / | -13 | -3
CC1(c2cccs2)CC(c2cccs2)=C(C#N)C(=O)N1 (stereo unspecified) | 11 | 0 | -2 | -21 | / | 1 | / | /
CCOc1ccc(S(=O)(=O)Nc2ncn[nH]2)cc1 | 46* | / | / | / | -2 | / | 33* | -5
COc1ccc(NC(=O)C2CCN(S(=O)(=O)c3cccc4nonc34)CC2)cc1 | -2 | / | / | / | 11 | / | / | /
O=C(CCC(=O)OCC(=O)c1ccc([N+](=O)[O-])cc1)NC1CCCCC1 | 34* | 0 | -3 | 42 | 1 | 1 | -8 | -12
Cc1cccc(C)c1OCc1nc2ccccc2c(=O)n1/N=C/c1c[nH]c2ccccc12 | 0 | 4 | -4 | -9 | 30 | -2 | / | /
COc1ccc(-c2cc(=Nc3c(C)n(C)n(-c4ccccc4)c3=O)c3ccccc3o2)cc1 | 4 | -2 | -2 | -10 | 0 | -10 | / | /
Nn1cnnc1N/N=C/c1ccccc1C(F)(F)F | 48* | / | / | / | / | / | -31 | 2
CCOC(=O)c1ccc(NC(=O)Nn2cnnc2)cc1 | 72* | / | / | / | -2 | / | 64* | 1
COc1ccc(C(=O)OCC(=O)c2ccc(C3CCCCC3)cc2)cc1 | -11 | 0 | -12 | 3 | -6 | -6 | / | /
Cc1cc(C=NCCCO)c(C)n1-c1cc(Cl)ccc1Cl | 5 | 0 | -2 | 11 | 7 | -11 | / | /
Cc1ccc(OCC(=O)N2N=C(c3ccncc3)CC2(O)C(F)(F)F)cc1C (stereo unspecified) | -6 | 0 | -1 | 8 | 18 | -2 | / | /
CCn1c(C)nc2cc(C(=O)NNC(=S)Nc3ccc(C)cc3)ccc21 | 40* | -1 | -2 | -3 | -5 | -8 | -52 | -1
CCCCc1cc(=O)oc2cc(OC(C)C(=O)NCC3CCC(C(=O)O)CC3)c(Cl)cc12 (stereo unspecified) | -5 | / | / | / | / | / | / | /
SMILES | PfM18AAP inh-1 | L929 necroptosis | TNF necrop inh | Tb hexokinase | Hep lipid drop | RBBP9 inhibitor | PfM18AAP inh-2 | CTSL1 counter
C=CCOc1ccc(/C=C2/C(=N)N3N=C(CC(=O)N4CCCC4)SC3=NC2=O)cc1OC | -3 | / | / | / | -38 | / | / | /
O=C(NCCN1CCCCC1)Nc1ccc(Br)cc1 | -3 | / | / | / | 13 | / | / | /
Cc1cc(=O)[nH]c(SCC(=O)c2ccc(O)c(O)c2)n1 | 68* | / | / | / | / | / | 59* | -4
O=[N+]([O-])c1cc(-c2ccn[nH]2)ccc1Cl | 6 | 33 | 1 | -3 | 9 | -4 | / | /
CSc1nc(N)cc(=O)[nH]1 | 3 | 0 | 0 | 3 | / | -9 | / | /
C=CCn1c(-c2ccoc2)n[nH]c1=S | 49* | 2 | 2 | -10 | / | -2 | -20 | -1
Oc1ccc(N2CCN(c3ncnc4sc5c(c34)CCC5)CC2)cc1 | 39* | 1 | -5 | -9 | / | 1 | 3 | -1
CCOc1ccc(C(=S)NC2CCCCC2)cc1OCC | 37* | / | / | / | 3 | / | 18 | -3
NC(=O)c1ccc(-n2nnnc2SCC(=O)c2ccc(O)c(O)c2)cc1 | 51* | 2 | 0 | -19 | -6 | -9 | 29* | -1
CC(C)(C)C(=O)/C=C/Nc1ccccc1O | 42* | 53 | 22 | -12 | -7 | -6 | 3 | -1
COc1cc(N=Cc2c(CO)cnc(C)c2O)cc(OC)c1OC | 35* | / | / | / | 1 | / | -13 | -1
CCN(CC)S(=O)(=O)c1ccc(NC2=NS(=O)(=O)c3ccccc32)cc1 | 4 | 0 | 1 | -9 | 10 | 1 | / | /
COc1ccc(NC(=S)NNC(=O)c2cccs2)cc1 | 11 | 0 | 1 | -12 | 1 | 4 | / | /
O=C1CCCC/C1=C\Nc1ccc(C(=O)O)c(O)c1 | 33* | 1 | -1 | -49 | 43 | 1 | -19 | 2
C/C(=N\NC(=O)c1cc(O)ccc1O)c1cccc(NC(=O)c2ccc(Cl)cc2)c1 | 36* | / | / | / | -16 | / | -50 | -7
Cc1cccc(C)c1NC(=O)C1CCCN1C(=O)NCc1ccccc1 (stereo unspecified) | -6 | / | / | / | 5 | / | / | /
O=C(NNc1cc(Cl)ccc1Cl)c1cccs1 | 52* | -1 | 1 | -4 | -20 | 3 | 28 | -1
CCOc1ccc(C(=S)N2CCN(C)CC2)cc1 | 48* | 1 | 1 | -8 | -20 | -6 | 4 | 0
